# Experimental data taken from paper PMC9293670 (Acta Pharmaceutica Sinica. B, 2022).
# Columns and labels:
# PDE8A1 (480–820) = PDE8A1 (480–820) (Homo sapiens, UniProt O60658); experiment: PDE8A inhibition, 3H-cAMP radiometric enzyme assay; format: biochemical
# How it was run: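 Recombinant PDE8A1 (480–820) was expressed in E. coli BL21 (DE3), denatured in guanidine, refolded, and purified on Ni-NTA, hydroxyapatite, Q-Sepharose and gel filtration. ³H-cAMP (~20,000 cpm/assay) was reacted in Tris-HCl 20 mmol/L pH 7.5, MnCl₂ 10 mmol/L and DTT 1 mmol/L at 25 °C for 15 min. Reactions were stopped with ZnSO₄ then Ba(OH)₂, and supernatant ³H-cAMP was scintillation-counted. IC50 came from nonlinear regression over ≥8 concentrations, with each test run ≥3 times.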
# [1] = Metabolic stability in rat liver microsomes; format: in vitro ADME
# PDE8A1 (480–820), sequence (O60658 480-820): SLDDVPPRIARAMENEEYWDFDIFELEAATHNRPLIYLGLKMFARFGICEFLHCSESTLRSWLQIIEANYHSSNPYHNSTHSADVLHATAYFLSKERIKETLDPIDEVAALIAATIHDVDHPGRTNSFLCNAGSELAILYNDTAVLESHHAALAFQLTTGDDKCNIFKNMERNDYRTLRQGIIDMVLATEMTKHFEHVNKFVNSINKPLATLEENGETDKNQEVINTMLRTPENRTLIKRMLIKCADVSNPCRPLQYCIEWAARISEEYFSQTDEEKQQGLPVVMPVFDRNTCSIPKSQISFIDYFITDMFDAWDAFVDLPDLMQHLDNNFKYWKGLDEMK
Compound,IC50 (PDE8A1 (480–820)),half-life [1]
Nc1nc(Cl)nc2c1ncn2Cc1cc(OCC(F)F)cc(OC2CCC2)c1 [Compound 18],20 ± 2 nM,
CC(C)c1cc(Cn2cnc3c(N)nc(Cl)nc32)cc(OCC(F)F)c1 [Compound 16],4.6 ± 0.6 nM,6 min
Nc1nc(Cl)nc2c1ncn2Cc1cc(F)cc(OCC(F)F)c1 [Compound 11],51 ± 3 nM,
Nc1nc(Cl)nc2c1ncn2Cc1cc(O)cc(OCC(F)F)c1 [Compound 12],193 ± 17 nM,
CCOc1cc(Cn2cnc3c(N)nc(Cl)nc32)cc(OCC(F)F)c1 [Compound 14],593 ± 69 nM,
Nc1nc(Cl)nc2c1ncn2Cc1cc(OCC(F)F)cc(OCC2CC2)c1 [Compound 19],40 ± 1 nM,
COCCOc1cc(Cn2cnc3c(N)nc(Cl)nc32)cc(OCC(F)F)c1 [Compound 20],52 ± 5 nM,
Nc1nc(Cl)nc2c1ncn2Cc1cc(OCC(F)F)cc(-c2ccncc2)c1 [Compound 22],3.1 ± 0.2 nM,8 min
COc1cc(Cn2cnc3c(N)nc(Cl)nc32)cc(OCC(F)F)c1 [Compound 13],591 ± 11 nM,
Nc1nc(Cl)nc2c1ncn2Cc1cc(OCc2ccccc2)cc(OCC(F)F)c1 [Compound 21],597 ± 61 nM,
Nc1nc(Cl)nc2c1ncn2Cc1cc(OCC(F)F)cc(-c2ccco2)c1 [Compound 25],13 ± 2 nM,
CC(C)Oc1cc(Cn2cnc3c(N)nc(Cl)nc32)cc(OCC(F)F)c1 [Compound 17],5 ± 0.3 nM,16 min
Nc1nc(Cl)nc2c1ncn2Cc1cc(OCC(F)F)cc(-c2cccnc2)c1 [Compound 23],4.8 ± 0.3 nM,39 min
